Source: ChEMBL document CHEMBL1649143, “In vitro activities of fluconazole and voriconazole against clinical isolates of Candida spp. determined by disk diffusion testing in Turin, Italy” (2009)
In brackets after ≈: the same amount, converted by molar mass.

How the values were obtained:
Candida albicans [1] = assay: Antifungal activity against Candida albicans assessed as percent susceptible isolates at 1 ug/disc by CLSI M44-A disk diffusion method; format: functional
Outline: (§1)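 Agar disk diffusion per CLSI M44-A on clinical Candida isolates collected in Turin, Italy; 1,024 isolates tested in total. Each isolate was classed as susceptible (S), susceptible-dose dependent (SDD) or resistant (R), and the percentage of isolates per species in each category was reported.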

Pichia kudriavzevii [2] = assay: Antifungal activity against Candida krusei assessed as percent susceptible isolates at 1 ug/disc by CLSI M44-A disk diffusion method; format: functional; outline: as §1
Candida = assay: Antifungal activity against Candida sp. by reference dilution method; format: functional
Candida tropicalis [3] = assay: Antifungal activity against Candida tropicalis by reference dilution method; format: functional
Kluyveromyces marxianus [4] = assay: Antifungal activity against Candida kefyr assessed as percent dose dependent percent susceptible isolates at 1 ug/disc by CLSI M44-A disk diffusion method; format: functional; outline: as §1
Pichia kudriavzevii [5] = assay: Antifungal activity against Candida krusei assessed as percent resistant isolates at 1 ug/disc by CLSI M44-A disk diffusion method; format: functional; outline: as §1
Pichia kudriavzevii [6] = assay: Antifungal activity against Candida krusei assessed as dose dependent percent susceptible isolates at 1 ug/disc by CLSI M44-A disk diffusion method; format: functional; outline: as §1
Nakaseomyces glabratus [7] = assay: Antifungal activity against Candida glabrata assessed as percent resistant isolates at 1 ug/disc by CLSI M44-A disk diffusion method; format: functional; outline: as §1
Pichia norvegensis [8] = assay: Antifungal activity against Candida norvegensis assessed as percent susceptible isolates at 1 ug/disc by CLSI M44-A disk diffusion method
Pichia norvegensis [9] = assay: Antifungal activity against Candida norvegensis by reference dilution method; format: functional
Nakaseomyces glabratus [10] = assay: Antifungal activity against Candida glabrata by reference dilution method; format: functional
Nakaseomyces glabratus [11] = assay: Antifungal activity against Candida glabrata assessed as percent susceptible isolates at 1 ug/disc by CLSI M44-A disk diffusion method; format: functional; outline: as §1
Candida tropicalis [12] = assay: Antifungal activity against Candida tropicalis assessed as percent susceptible isolates at 1 ug/disc by CLSI M44-A disk diffusion method; format: functional; outline: as §1
Candida tropicalis [13] = assay: Antifungal activity against Candida tropicalis assessed as dose dependent percent susceptible isolates at 1 ug/disc by CLSI M44-A disk diffusion method; format: functional; outline: as §1
Pichia norvegensis [14] = assay: Antifungal activity against Candida norvegensis assessed as percent dose dependent percent susceptible isolates at 1 ug/disc by CLSI M44-A disk diffusion method; format: functional; outline: as §1
Kluyveromyces marxianus [15] = assay: Antifungal activity against Candida kefyr assessed as percent susceptible isolates at 1 ug/disc by CLSI M44-A disk diffusion method; format: functional; outline: as §1
Pichia kudriavzevii [16] = assay: Antifungal activity against Candida krusei by reference dilution method; format: functional
Candida albicans [17] = assay: Antifungal activity against Candida albicans by reference dilution method; format: functional
[Candida] intermedia = Antifungal activity against Candida intermedia assessed as percent susceptible isolates at 1 ug/disc by CLSI M44-A disk diffusion method; format: functional, Sungouiella intermedia; outline: as §1
Clavispora lusitaniae = assay: Antifungal activity against Candida lusitaniae assessed as percent susceptible isolates at 1 ug/disc by CLSI M44-A disk diffusion method; format: functional; outline: as §1
Pichia fermentans = assay: Antifungal activity against Candida lambica assessed as percent susceptible isolates at 1 ug/disc by CLSI M44-A disk diffusion method; format: functional; outline: as §1
Cyberlindnera jadinii = assay: Antifungal against Candida utilis assessed as percent susceptible isolates at 1 ug/disc by CLSI M44-A disk diffusion method; format: functional; outline: as §1
[18] = Antifungal activity against Candida holmii assessed as percent susceptible isolates at 1 ug/disc by CLSI M44-A disk diffusion method; format: functional; conditions: Kazachstania exigua; outline: as §1
Candida parapsilosis [19] = assay: Antifungal activity against Candida parapsilosis by reference dilution method; format: functional; conditions: Lodderomyces parapsilosis
[20] = Antifungal activity against Candida membranifaciens assessed as percent susceptible isolates at 1 ug/disc by CLSI M44-A disk diffusion method; format: functional; outline: as §1
Candida tropicalis [21] = assay: Antifungal activity against Candida tropicalis assessed as percent resistant isolates at 1 ug/disc by CLSI M44-A disk diffusion method; format: functional; outline: as §1
[22] = Antifungal activity against Candida humicola assessed as percent susceptible isolates at 1 ug/disc by CLSI M44-A disk diffusion method; format: functional; outline: as §1
Candida parapsilosis [23] = assay: Antifungal activity against Candida parapsilosis assessed as percent susceptible isolates at 1 ug/disc by CLSI M44-A disk diffusion method; format: functional; outline: as §1
Kluyveromyces marxianus [24] = assay: Antifungal activity against Candida kefyr by reference dilution method; format: functional
Diutina rugosa = assay: Antifungal activity against Candida rugosa assessed as percent susceptible isolates at 1 ug/disc by CLSI M44-A disk diffusion method; format: functional; outline: as §1
Nakaseomyces glabratus [25] = assay: Antifungal activity against Candida glabrata assessed as dose dependent percent susceptible isolates at 1 ug/disc by CLSI M44-A disk diffusion method; format: functional; outline: as §1

Work on C[C@@H](c1ncncc1F)[C@](O)(Cn1cncn1)c1ccc(F)cc1F [VORICONAZOLE] yielded an Activity (Candida albicans [1]) of 99.8%, an Activity (Pichia kudriavzevii [2]) of 92% and an MIC50 (Candida) of 0.06 µg/mL (≈ 0.172 µM). For the same compound, the MIC90 (Candida) was 1 µg/mL (≈ 2.86 µM), the MIC50 (Candida tropicalis [3]) was 0.12 µg/mL (≈ 0.344 µM) and the MIC90 (Candida tropicalis [3]) was 2 µg/mL (≈ 5.73 µM). The Activity (Kluyveromyces marxianus [4]) was 4%, the Activity (Pichia kudriavzevii [5]) was 4% and the Activity (Pichia kudriavzevii [6]) was 4%. For the same compound, the Activity (Nakaseomyces glabratus [7]) was 11%, the Activity (Pichia norvegensis [8]) was 93% and the MIC50 (Pichia norvegensis [9]) was 0.25 µg/mL (≈ 0.716 µM). The MIC90 (Pichia norvegensis [9]) was 1 µg/mL (≈ 2.86 µM), the MIC50 (Nakaseomyces glabratus [10]) was 0.25 µg/mL (≈ 0.716 µM) and the MIC90 (Nakaseomyces glabratus [10]) was 4 µg/mL (≈ 11.5 µM). For the same compound, the Activity (Nakaseomyces glabratus [11]) was 87%, the Activity (Candida tropicalis [12]) was 90% and the Activity (Candida tropicalis [13]) was 3%. It also gave an Activity (Pichia norvegensis [14]) of 7%, an Activity (Kluyveromyces marxianus [15]) of 96% and an MIC50 (Pichia kudriavzevii [16]) of 0.5 µg/mL (≈ 1.43 µM). For the same compound, the MIC90 (Pichia kudriavzevii [16]) was 2 µg/mL (≈ 5.73 µM), the MIC50 (Candida albicans [17]) was 0.06 µg/mL (≈ 0.172 µM) and the MIC90 (Candida albicans [17]) was 0.12 µg/mL (≈ 0.344 µM). For the same compound, the Activity ([Candida] intermedia) was 100%, the Activity (Clavispora lusitaniae) was 100% and the Activity (Pichia fermentans) was 100%. It also gave an Activity (Cyberlindnera jadinii) of 100%, an Activity [18] of 100% and an MIC50 (Candida parapsilosis [19]) of 0.06 µg/mL (≈ 0.172 µM). For the same compound, the MIC90 (Candida parapsilosis [19]) was 0.12 µg/mL (≈ 0.344 µM), the Activity [20] was 100% and the Activity (Candida tropicalis [21]) was 7%. It also gave an Activity [22] of 100%, an Activity (Candida parapsilosis [23]) of 100% and an MIC (Kluyveromyces marxianus [24]) of 0.008 µg/mL (≈ 0.0229 µM). For the same compound, the MIC50 (Kluyveromyces marxianus [24]) was 0.01 µg/mL (≈ 0.0286 µM), the MIC90 (Kluyveromyces marxianus [24]) was 0.06 µg/mL (≈ 0.172 µM) and the Activity (Diutina rugosa) was 100%. For the same compound, the Activity (Nakaseomyces glabratus [25]) was 3%.
